# In ChEMBL document CHEMBL1128294, “Farnesyl derivatives of rigid carboxylic acids-inhibitors of ras-dependent cell growth” (J Med Chem, 1995):
# Columns and labels:
# [1] = target: Protein-S-isoprenylcysteine O-methyltransferase (Rattus norvegicus) (UniProt Q9WVM4); assay: In vitro inhibition of Prenylated protein methyltransferase of rat brain cerebellar synaptosomes was assessed from the amount of [3H]-methyl esters formed in 15 min; type: subcellular
# In short: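 Compounds at 150 μM final were tested as methyl acceptors. Enzyme source was rat brain cerebellar synaptosomes (100 μg protein) with 25 μM [methyl-3H]AdoMet ([…]) as methyl donor. Read-out was [3H]methyl esters formed in 15 min, in quadruplicate, ±SEM. Detection limit about 3 pmol.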
# EJ [2] = assay: Effective concentration required for 50% inhibition of growth of human Ha-ras-transformed rat 1 (EJ)cells; type: functional, cell-based
# In short: (§1)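 Ha-ras-transformed Rat1 (EJ) cells grown in DMEM/10% FCS with compound in 0.1% DMSO (vehicle controls 0.1% DMSO), 7-day cultures. Cell number by direct counting gives dose–response curves, and EC50 is the concentration giving 50% growth inhibition. Means of three to five determinations ±SD.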
# EJ [3] = assay: The highest nontoxic concentration for human Ha-ras-transformed rat 1 (EJ) cells was determined by MTT staining method; type: functional
# In short: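 EJ (Ha-ras-transformed Rat1) cultures treated with compound were stained with MTT to detect live cells, with trypan blue also used to detect dead cells. The value reported is the highest concentration without toxicity.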
# [4] = target: Protein-S-isoprenylcysteine O-methyltransferase (Rattus norvegicus, UniProt Q9WVM4); assay: Ability to inhibit prenylated protein methyltransferase (PPMTase) in cell free systems
# Chain of Protein-S-isoprenylcysteine O-methyltransferase (Q9WVM4 whole entry): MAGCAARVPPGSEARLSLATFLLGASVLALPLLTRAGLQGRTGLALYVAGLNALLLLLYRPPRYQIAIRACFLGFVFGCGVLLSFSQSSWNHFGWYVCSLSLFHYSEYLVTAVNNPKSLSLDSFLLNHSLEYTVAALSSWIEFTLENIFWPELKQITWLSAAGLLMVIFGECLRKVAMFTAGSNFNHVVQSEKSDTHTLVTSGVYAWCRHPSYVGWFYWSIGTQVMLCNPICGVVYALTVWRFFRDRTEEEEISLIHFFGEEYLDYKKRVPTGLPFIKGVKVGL
# In short: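 PPMTase source: rat cerebellum synaptosomal membranes (100 μg protein). Substrate 50 μM AFC with 25 μM [methyl-3H]AdoMet, 37 °C for 15 min, with and without a range of inhibitor concentrations, run in duplicate. Activity with drug is expressed as percent of activity without drug, and Ki is derived from the inhibition curves.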
# EJ [5] = assay: Effective concentration required for 50% inhibition of growth of human Ha-ras-transformed rat 1 (EJ)cells; not active at 200 uM; type: functional, cell-based; in short: as §1
# Chain of Protein-S-isoprenylcysteine O-methyltransferase (Rattus norvegicus) (Q9WVM4 whole entry): as above
Structure (SMILES),Amount formed [1] [pmol],Ki [4] [µM],EC50 (EJ [2]) [µM],Cytotoxic endpoint (EJ [3]) [µM],EC50 (EJ [5])
CC(=O)N(C/C=C(\C)CC/C=C(\C)CCC=C(C)C)C(CS)C(=O)O (stereo not drawn),52.5,–,–,–,–
CCC(=O)SC/C=C(\C)CC/C=C(\C)CCC=C(C)C,26.3,–,–,–,–
CC(C)=CCC/C(C)=C/CC/C(C)=C/CNc1ccc(Cl)c(C(=O)O)c1,0.37,8,30.8,200,–

# The next lines start with results.
Amount formed [1] [pmol],Ki [4] [µM],Structure (SMILES),EC50 (EJ [2]) [µM],Cytotoxic endpoint (EJ [3]) [µM],EC50 (EJ [5])
0.73,14.9,CC(C)=CCC/C(C)=C/CC/C(C)=C/CSc1ncccc1C(=O)O,126,200,–
0.76,2.8,CC(C)=CCC/C(C)=C/CC/C(C)=C/CSc1ccccc1C(=O)O [SALIRASIB],7.5,200,–
0.89,72.8,CC(C)=CCC/C(C)=C/CC/C(C)=C/CSc1ccc(N)cc1C(=O)O,–,25,Not Active
